We go through 22 compounds from ChEMBL document CHEMBL1126276, “Synthesis and antimalarial properties of 1-imino derivatives of 7-chloro-3-substituted-3,4-dihydro-1,9(2H,10H)-acridinediones and related structures” (J Med Chem, 1992).

What all share (format): functional
In experiment [1] the test system is Plasmodium berghei. As to the kind of experiment: Antimalarial activity in Plasmodium berghei infected mice (Mus musculus) after 160 mg/kg subcutaneous dose. The essentials:
(§1)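 […] in mice infected with a normal drug-sensitive P. berghei strain. Compound dissolved or suspended in sesame or peanut oil, given as a single subcutaneous dose 72 h postinfection.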

The subject of experiment [2] is Plasmodium berghei. As to the kind of experiment: Antimalarial activity in Plasmodium berghei infected mice (Mus musculus) after 320 mg/kg subcutaneous dose. The essentials:
as §1

The subject of experiment [3] is Plasmodium berghei. As to the kind of experiment: Antimalarial activity Plasmodium berghei infected mice (Mus musculus) after 640 mg/kg subcutaneous dose. A digest of the protocol: as §1
Experiment [4] concerns Plasmodium berghei. As to the kind of experiment: Antimalarial activity in Plasmodium berghei infected mice (Mus musculus) after 80 mg/kg subcutaneous dose. A digest of the protocol:
as §1

In experiment [5] the test system is Plasmodium berghei. As to the kind of experiment: Antimalarial activity in Plasmodium berghei infected mice (Mus musculus) after subcutaneous 320 mg/kg dose. A digest of the protocol:
(§2)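 Normal drug-sensitive P. berghei strain in mice. Compound dissolved or suspended in sesame or peanut oil, given parenterally as a single subcutaneous dose 72 h postinfection.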

Experiment [6] deals with Plasmodium berghei. As to the kind of experiment: Antimalarial activity in Plasmodium berghei infected mice (Mus musculus) after subcutaneous 640 mg/kg dose. A digest of the protocol:
as §2

The test system of experiment [7] is Plasmodium berghei. As to the kind of experiment: Antimalarial activity in Plasmodium berghei infected mice (Mus musculus) after 40 mg/kg subcutaneous dose. The essentials:
as §1

For experiment [8], the system named is Plasmodium berghei. As to the kind of experiment: Antimalarial activity in Plasmodium berghei infected mice (Mus musculus) after subcutaneous 160 mg/kg dose. The essentials: as §2
In experiment [9] the test system is Plasmodium berghei. As to the kind of experiment: Antimalarial activity in Plasmodium berghei infected mice (Mus musculus) after 20 mg/kg subcutaneous dose. The essentials:
as §1

Regarding `O=C1CC(c2ccccn2)Cc2nc3ccc(Cl)cc3c(O)c21` (stereo not given), the “Delta mean survival time” value in the experiment on Plasmodium berghei [1] amounted to 2.4; in the experiment on Plasmodium berghei [2] it was 7.3; in the experiment on Plasmodium berghei [3] it was 4.4; in the experiment with Plasmodium berghei [4], 1.1.

Consider `Cc1ccc(C2C/C(=N\CCCN(C)C)c3c(nc4ccc(Cl)cc4c3O)C2)cc1` (stereo not given), for which the “No. of cured mice” value in the experiment with Plasmodium berghei [5] and with Plasmodium berghei [6] was 2 in each case. In addition, the “Delta mean survival time” value in the experiment on Plasmodium berghei [1] stood at 6.6; with Plasmodium berghei [2], 6.5; in the experiment on Plasmodium berghei [3], 9.8; in the experiment with Plasmodium berghei [4] it was 1.4; with Plasmodium berghei [7], 0.8.

As to `COc1ccc2nc3c(c(O)c2c1)C(=O)CC(c1ccc(C(F)(F)F)cc1)C3` (stereo not given), the “Delta mean survival time” value in the experiment with Plasmodium berghei [1] is reported as 2.9; in the experiment on Plasmodium berghei [2] it was 2.3; in the experiment with Plasmodium berghei [3], 4.4; with Plasmodium berghei [4] it was 0.1; in the experiment with Plasmodium berghei [7], -0.3.

Consider `CCN(CC)CC/N=C1\CC(c2cc(OC)c(OC)c(OC)c2)Cc2c1c(=O)c1cc(Cl)ccc1n2O` (stereo not given), for which the “Delta mean survival time” value with Plasmodium berghei [1] was 1.2; in the experiment with Plasmodium berghei [2] it was 5; in the experiment with Plasmodium berghei [3], 6; with Plasmodium berghei [7], 0.8.

Regarding `CCN(CC)CCO/N=C1\CC(c2ccc(Cl)c(Cl)c2)Cc2c1c(=O)c1cc(Cl)ccc1n2O` (stereo not given), the “Delta mean survival time” value in the experiment with Plasmodium berghei [1] is 2.1; with Plasmodium berghei [2] it was 3.7; with Plasmodium berghei [3], 8.7; in the experiment on Plasmodium berghei [4] it was 0.9.

For `CN(C)CCC/N=C1\CC(c2cccc3ccccc23)Cc2c1c(=O)c1cc(Cl)ccc1n2O` (stereo not given), the entries for the “No. of cured mice” value with Plasmodium berghei [8], in the experiment with Plasmodium berghei [5] and with Plasmodium berghei [6] were 1, 4 and 5, respectively. Besides, the “Delta mean survival time” value in the experiment with Plasmodium berghei [1] came to 9.3; in the experiment with Plasmodium berghei [2], 4.7; in the experiment with Plasmodium berghei [4], 7.1; in the experiment with Plasmodium berghei [7], 2.6.

Turning to `O=C1CC(c2cccc(C(F)(F)F)c2)Cc2c1c(=O)c1cc(Cl)ccc1n2[O-].[Na+]` (stereo not given), the “No. of cured mice” value is on record as 3 with Plasmodium berghei [5] and 5 in the experiment on Plasmodium berghei [6]. Moreover, the “Delta mean survival time” value in the experiment with Plasmodium berghei [1] is reported as 13.8; with Plasmodium berghei [9], 6.4; in the experiment with Plasmodium berghei [2], 16; in the experiment on Plasmodium berghei [4], 10; in the experiment on Plasmodium berghei [7], 7.8.

Take `O=C1CC(c2ccc(Cl)c(Cl)c2)Cc2nc3ccc(Cl)cc3c(O)c21` (stereo not given): the “No. of cured mice” value in the experiment with Plasmodium berghei [8] was found to be 1; in the experiment with Plasmodium berghei [5], 1; in the experiment with Plasmodium berghei [6], 2. For the same compound, the “Delta mean survival time” value with Plasmodium berghei [1] stood at 7.7; in the experiment with Plasmodium berghei [2], 10.2; in the experiment with Plasmodium berghei [3], 11.2; with Plasmodium berghei [4], 2.1.

As for `O=C1CC(c2ccc(Cl)c(Cl)c2)Cc2c1c(=O)c1ccccc1n2O` (stereo not given), the entries for the “No. of cured mice” value in the experiment on Plasmodium berghei [5] and in the experiment on Plasmodium berghei [6] were 1 and 2, respectively. For the same compound, the “Delta mean survival time” value in the experiment on Plasmodium berghei [1] turned out to be 5.1; in the experiment on Plasmodium berghei [2], 7.7; in the experiment with Plasmodium berghei [3], 12.6; with Plasmodium berghei [4], 3.1.

For the compound `COc1ccc(C2C/C(=N\CCCN(C)C)c3c(n(O)c4ccc(Cl)cc4c3=O)C2)cc1` (stereo not given), the “No. of cured mice” value in the experiment with Plasmodium berghei [6] was 3. Also, the “Delta mean survival time” value with Plasmodium berghei [1] came out at 0.7; in the experiment with Plasmodium berghei [2] it was 6.5; with Plasmodium berghei [3], 8.4; in the experiment with Plasmodium berghei [4], 0.1.

Take `O=c1c2c(n(O)c3ccc(Cl)cc13)CC(c1cccc(C(F)(F)F)c1)C/C2=N\C1CCN(Cc2ccccc2)CC1` (stereo not given): the “No. of cured mice” value in the experiment on Plasmodium berghei [8] is given as 2; with Plasmodium berghei [6], 1. In addition, the “Delta mean survival time” value came out at 8.6 in the experiment on Plasmodium berghei [1]; 8.4 with Plasmodium berghei [2]; 11.1 in the experiment on Plasmodium berghei [3]; 3.8 in the experiment with Plasmodium berghei [4]; 6.8 with Plasmodium berghei [7].

As for `N=C1CC(c2cccc(C(F)(F)F)c2)Cc2c1c(=O)c1cc(Cl)ccc1n2O` (stereo not given), the “Delta mean survival time” value in the experiment with Plasmodium berghei [1] came out at 3.8; in the experiment on Plasmodium berghei [2], 7.6; in the experiment with Plasmodium berghei [3], 8.2; in the experiment with Plasmodium berghei [4] it was 3.4; in the experiment on Plasmodium berghei [7], 1.4.

On to `COc1cc(C2CC(=O)c3c(n(O)c4ccc(Cl)cc4c3=O)C2)cc(OC)c1OC` (stereo not given), for which the “Delta mean survival time” value with Plasmodium berghei [1] worked out at 1.8; with Plasmodium berghei [2] it was 2.7; in the experiment with Plasmodium berghei [3] it was 7; in the experiment on Plasmodium berghei [4] it was 1.3.

Take `O=C1CC(C2CCCCC2)Cc2c1c(=O)c1cc(Cl)ccc1n2O` (stereo not given): the “No. of cured mice” value in the experiment on Plasmodium berghei [6] came to 1. Moreover, the “Delta mean survival time” value is listed as 2.9 with Plasmodium berghei [1], 6.5 with Plasmodium berghei [2], 12.7 in the experiment with Plasmodium berghei [3] and 2.5 in the experiment with Plasmodium berghei [4].

As to `CN(C)CCC/N=C1\CC(c2ccc(Cl)cc2Cl)Cc2nc3c(Cl)ccc(Cl)c3c(O)c21` (stereo not given), the figures for the “Delta mean survival time” value with Plasmodium berghei [9], in the experiment on Plasmodium berghei [2] and with Plasmodium berghei [4] were 1.2, 0 and 0, respectively.

Regarding `CSCCC/N=C1\CC(c2ccc(Cl)c(Cl)c2)Cc2c1c(=O)c1cc(Cl)ccc1n2O` (stereo not given), the “No. of cured mice” value with Plasmodium berghei [6] turned out to be 1. Moreover, the “Delta mean survival time” value in the experiment with Plasmodium berghei [1] stood at 1.7; in the experiment on Plasmodium berghei [2] it was 4.1; in the experiment on Plasmodium berghei [3], 3.7.

Consider `C/N=C1\CC(c2ccc(Cl)c(Cl)c2)Cc2c1c(=O)c1cc(Cl)ccc1n2O` (stereo not given), for which the “No. of cured mice” value with Plasmodium berghei [6] amounted to 3. Besides, the “Delta mean survival time” value with Plasmodium berghei [1] is recorded as 6.4; with Plasmodium berghei [2], 10.7; in the experiment on Plasmodium berghei [3] it was 10.8; in the experiment with Plasmodium berghei [4] it was 3.3.

On to `COc1cc(C2C/C(=N\CCCN(C)C)c3c(n(O)c4ccc(Cl)cc4c3=O)C2)cc(OC)c1OC` (stereo not given), for which the figures for the “Delta mean survival time” value in the experiment on Plasmodium berghei [1], in the experiment with Plasmodium berghei [2] and in the experiment on Plasmodium berghei [3] were 1, 4 and 4.3, respectively.

On to `Cc1ccc(C2C/C(=N\CCCN(C)C)c3c(n(O)c4ccc(Cl)cc4c3=O)C2)cc1` (stereo not given), for which the “No. of cured mice” value came out at 2 in the experiment with Plasmodium berghei [5] and 4 in the experiment with Plasmodium berghei [6]. Also, the “Delta mean survival time” value in the experiment on Plasmodium berghei [1] is reported as 3; in the experiment with Plasmodium berghei [2], 6; in the experiment on Plasmodium berghei [3] it was 1; in the experiment on Plasmodium berghei [4] it was 1.8; with Plasmodium berghei [7] it was 0.2.

Consider `CC(C)C1CC(=O)c2c(n(O)c3ccc(Cl)cc3c2=O)C1` (stereo not given), for which, in the experiment on Plasmodium berghei [6], the “No. of cured mice” value was 5. In addition, the “Delta mean survival time” value was determined as 3.5 in the experiment with Plasmodium berghei [1]; 0.1 in the experiment on Plasmodium berghei [9]; 8.3 with Plasmodium berghei [2]; 1.7 in the experiment with Plasmodium berghei [4]; 0.3 in the experiment on Plasmodium berghei [7].

Regarding `O=C1CC(c2cccc3ccccc23)Cc2c1c(=O)c1cc(Cl)ccc1n2O` (stereo not given), the “No. of cured mice” value in the experiment with Plasmodium berghei [5] was 2; in the experiment on Plasmodium berghei [6], 4. Further, the “Delta mean survival time” value with Plasmodium berghei [1] was 6.9; in the experiment with Plasmodium berghei [2], 5.7; with Plasmodium berghei [3], 13.7; in the experiment with Plasmodium berghei [4], 2.3.

As for `O=C1CC(c2cccc(C(F)(F)F)c2)Cc2nc3ccc(Cl)cc3c(O)c21` (stereo not given), the “Delta mean survival time” value with Plasmodium berghei [1] is 2.3; in the experiment with Plasmodium berghei [2], 3.3; in the experiment with Plasmodium berghei [3], 5.3; with Plasmodium berghei [4], 0.3.
